Measured values of several laboratories.
Target: Ephrin type-B receptor 1 (EPHB1, Homo sapiens, UniProt P54762)
Residues used in one study (P54762 1-984): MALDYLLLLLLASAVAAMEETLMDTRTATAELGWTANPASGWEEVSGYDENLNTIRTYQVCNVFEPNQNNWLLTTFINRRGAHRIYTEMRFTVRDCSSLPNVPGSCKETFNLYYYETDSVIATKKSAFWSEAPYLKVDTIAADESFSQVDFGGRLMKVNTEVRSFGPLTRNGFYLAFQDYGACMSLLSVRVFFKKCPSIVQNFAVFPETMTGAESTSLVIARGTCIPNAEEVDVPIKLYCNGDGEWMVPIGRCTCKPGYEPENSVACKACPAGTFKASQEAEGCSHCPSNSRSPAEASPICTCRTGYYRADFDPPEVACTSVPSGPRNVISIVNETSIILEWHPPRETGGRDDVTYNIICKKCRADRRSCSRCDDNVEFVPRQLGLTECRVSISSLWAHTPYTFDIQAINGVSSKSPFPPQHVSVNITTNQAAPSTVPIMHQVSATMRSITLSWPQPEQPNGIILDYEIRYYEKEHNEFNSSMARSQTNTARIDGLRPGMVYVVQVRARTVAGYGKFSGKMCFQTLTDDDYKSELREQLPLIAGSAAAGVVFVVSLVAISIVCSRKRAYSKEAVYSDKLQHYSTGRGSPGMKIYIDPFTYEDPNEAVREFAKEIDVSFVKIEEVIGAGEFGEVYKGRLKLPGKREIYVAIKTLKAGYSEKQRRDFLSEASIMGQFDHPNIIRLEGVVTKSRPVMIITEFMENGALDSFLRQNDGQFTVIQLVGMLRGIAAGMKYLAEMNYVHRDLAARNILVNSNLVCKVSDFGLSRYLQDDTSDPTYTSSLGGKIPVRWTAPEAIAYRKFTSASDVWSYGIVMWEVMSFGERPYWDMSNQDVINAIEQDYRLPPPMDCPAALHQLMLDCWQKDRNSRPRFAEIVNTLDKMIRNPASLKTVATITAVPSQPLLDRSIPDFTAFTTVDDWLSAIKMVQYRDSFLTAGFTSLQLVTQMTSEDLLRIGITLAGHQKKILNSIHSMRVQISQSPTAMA

`O=C(N[C@H]1CCCCC/C=C\C2C[C@@]2(C(=O)O)NC(=O)[C@@H]2C[C@@H](Oc3ccncc3)CN2C1=O)OC1CCCC1` (some centres unmarked) gave a remaining binding of 100% (cell-free assay; competition with immobilised ligand; 1 µM).
`CC1CCCN1c1nccc(-c2cnn3ncccc23)n1` (centres unmarked) has a remaining binding of 100% (binding; 1 µM).
With `Cc1cc(NC(=O)c2cccc(S(F)(F)(F)(F)F)c2)cc(-n2ccn3nc(-c4cccnc4)cc23)c1` the remaining binding was 100% (cell-free assay; competition with immobilised ligand; 1 µM).
The remaining binding of `O=C(c1ccc(Nc2nccc(-c3cc4ccccc4s3)n2)cc1)N1CCC(N2CCCC2)CC1` is reported as 47% (binding; competition with immobilised ligand; 1 µM).
With `COc1ncc2cc3ccccc3nc2c1C#N` the remaining binding was 91% (cell-free assay; competition with immobilised ligand; 5 µM).
The remaining binding of `CNC(=O)[C@@H]1CC[C@@H](n2c(-c3ccc4cnccc4c3)nc3ccc(C(=O)NCc4cccc(C(N)=O)c4)cc32)C1` is reported as 100% (binding; competition with immobilised ligand; 1 µM).
`CO[C@@H](C)c1c(Nc2ccc([C@H](N(C)C(=O)C3CCS(=O)(=O)CC3)C(F)(F)F)cc2)cnc2cc(Cl)nn12` gave a remaining binding of 86% (cell-free assay; competition with immobilised ligand; 1 µM).
`N[C@H]1CCN(c2nccc(-c3cnn4ncccc34)n2)C1` has a remaining binding of 100% (binding; 1 µM).
For `O=C(NCCCN1CCOCC1)c1ccc(Nc2ncc(Cl)c(-c3ccc(Cl)s3)n2)cc1`, the remaining binding was 58% (binding; competition with immobilised ligand; 1 µM).
`O=C(O)c1cc(-c2ccc(C3CCNCC3)cc2)c2ccc(-c3ccc(C(F)(F)F)cc3)cc2c1` has a remaining binding of 100% (cell-free assay; competition with immobilised ligand; 1 µM).
With `O=C(Nc1c[nH]nc1C(=O)NC1CCNCC1)c1cc(F)cc(F)c1` the remaining binding was 100% (binding; competition with immobilised ligand; 1 µM).
`CN(c1nccc(-c2cnn3ncccc23)n1)C1CC1` gave a remaining binding of 100% (binding; 1 µM).
`FC(F)(F)Oc1cccc(-c2cnc3ccc(-c4ccncc4)nn23)c1` gave a remaining binding of 82% (cell-free assay; competition with immobilised ligand; 5 µM).
With `C[C@H]1CCN(c2nccc(-c3cnn4ncccc34)n2)C1` the remaining binding was 100% (binding; 1 µM).
`O=C(c1ccc(Nc2ncc(Cl)c(-c3cc4ccccc4s3)n2)cc1)N1CCC(N2CCCC2)CC1` has a remaining binding of 33% (binding; competition with immobilised ligand; 1 µM).
`CN(C)c1ncc(F)c(-c2cnn3ncccc23)n1` has a remaining binding of 100% (binding; 1 µM).
`O=c1nc(-c2ccccn2)sc2ccccc12` gave a remaining binding of 88% (cell-free assay; competition with immobilised ligand; 1 µM).
With `COc1cnc(Nc2cccc(S(N)(=O)=O)c2)nc1N1CCN(c2ccccc2)CC1` the remaining binding was 97% (binding; competition with immobilised ligand; 1 µM).
`CCS(=O)(=O)c1cc2cc(C[C@](O)(CC(C)(C)c3ccc(F)cc3C(N)=O)C(F)(F)F)[nH]c2cn1` gave a remaining binding of 86% (cell-free assay; competition with immobilised ligand; 1 µM).
With `Cc1cnn2ncc(-c3ccnc(N(C)C)n3)c2c1` the remaining binding was 100% (binding; 1 µM).
